{
  "source": "paper PMC5107128",
  "about": "(Pharmacological research, 2016)",
  "molecules": {"B1": {"name": "recombinant active MMP2: recombinant active MMP2 added to cells at 25ng/ml (protein, UniProt P08253 110-660, looked up)", "72 kDa type IV collagenase": "YNFFPRKPKWDKNQITYRIIGYTPDLDPETVDDAFARAFQVWSDVTPLRFSRIHDGEADIMINFGRWEHGDGYPFDGKDGLLAHAFAPGTGVGGDSHFDDDELWTLGEGQVVRVKYGNADGEYCKFPFLFNGKEYNSCTDTGRSDGFLWCSTTYNFEKDGKYGFCPHEALFTMGGNAEGQPCKFPFRFQGTSYDSCTTEGRTDGYRWCGTTEDYDRDKKYGFCPETAMSTVGGNSEGAPCVFPFTFLGNKYESCTSAGRSDGKMWCATTANYDDDRKWGFCPDQGYSLFLVAAHEFGHAMGLEHSQDPGALMAPIYTYTKNFRLSQDDIKGIQELYGASPDIDLGTGPTPTLGPVTPEICKQDIVFDGIAQIRGEIFFFKDRFIWRTVTPRDKPMGPLLVATFWPELPEKIDAVYEAPQEEKAVFFAGNEYWIYSASTLERGYPKPLTSLGLPPDVQRVDAAFNWSKNKKTYIFAGDKFWRYNEVKKKMDPGFPKLIADAWNAIPDNLDAVVDLQGGGHSYFFKGAYYLKLENQSLKSVKFGSIKSDWLGC"}},
  "key": {"WM266-4 cells [1]": {"test_system": "WM266-4 cells", "assay": "Transwell Matrigel invasion assay", "format": "cell-based, human", "summary_of_the_method": "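25 × 10^4 WM266-4 cells in suspension were treated with 0.16 or 0.32µM test compound; shMT1-MMP cells got recombinant MMP2 at 25ng/ml. Cells were placed in 8-µm-pore inserts, uncoated or coated with growth-factor-reduced Matrigel, with DMEM plus 5% FBS below. After 24 h, cells on the bottom membrane were fixed in 4% formaldehyde and stained with Coomassie. Stain was extracted in 10% acetic acid and read at […], in triplicate. Invasion % = Matrigel/control insert × 100.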"}, "[2]": {"settings": "cited from earlier work"}, "WM266-4 cells [3]": {"test_system": "WM266-4 cells", "assay": "Scratch migration assay", "format": "cell-based, human"}, "WM266-4 cells [4]": {"test_system": "WM266-4 cells", "assay": "Orthotopic melanoma model: WM266-4 cells intradermally in NOD/SCID mice", "format": "in vivo", "summary_of_the_method": "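Male NOD/SCID mice (5–8 weeks) received 2 × 10^6 luciferase-transduced WM266-4 cells intradermally in dorsal flanks (9 control, 18 treated tumors). Dosing began at about 120 mm3 mean tumor volume: 25 mg/Kg once daily subcutaneously, from 7.5 mg/ml in sterile PBS, filter-sterilized. Tumor volume taken as (w2 × l) × 0.52 and normalized to time 0. Primary tumors resected at day 42. Lung bioluminescence checked twice weekly. Lungs/thymi S100-stained at 30 weeks post-surgery.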"}, "MT1-MMP": {"molecular_target": "MT1-MMP (Homo sapiens, UniProt P50281)", "assay": "MT1-MMP activity assay", "format": "cell-based", "settings": "WM266-4 cells, 0.32 µM, overnight", "summary_of_the_method": "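WM266-4 cells treated overnight with test compound (0.32 µM final). Comparators were a neutralizing antibody (1 μg/ml), recombinant MT1-MMP (0.5 μg/ml) or shMT1-MMP expression. Membranes extracted by three freeze-thaw cycles, sonicated, pelleted (30 min, 13 000 g, 4°C) and resuspended in PBS. Equal protein incubated with fluorogenic substrate Mca-PLGL-Dap(Dnp)-AR-NH2; fluorescence read at Ex/Em […].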"}, "MMP2 [5]": {"test_system": "MMP2", "assay": "Gelatin zymography of conditioned medium", "format": "cell-based, human", "settings": "WM266-4 cells, 0.32 µM", "summary_of_the_method": "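WM266-4 cells were treated with 0.32µM test compound or DMSO, and serum-free conditioned medium was collected. Medium was concentrated on a 30K cutoff device, and 10 μg protein was run on 8% SDS-PAGE containing 2 mg/ml gelatin. Gels were washed in 2.5% Triton X-100, then incubated overnight at 37°C in 50 mM Tris-HCl, 5 mM CaCl2, 0.1% Triton X-100, pH 7.8. Gels were Coomassie R250-stained 45 min, then destained.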"}, "other MMPs": {"test_system": "other MMPs", "settings": "cited from earlier work"}, "RAC1": {"test_system": "RAC1", "assay": "RAC1 activity assay", "format": "cell-based, human", "settings": "WM266-4 cells, 0.32 µM, 24 hours", "summary_of_the_method": "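Cells at 70% confluency were serum-starved in DMEM with 0.5% serum for 24 h, then serum-free for a further 24 h. They were lysed in the G-LISA kit buffer. Equal protein amounts were added to Rac1-GTP-binding wells, and active RAC1 was read at OD 490 nm.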"}, "[6]": {"settings": "cited from earlier work", "remark": "listed apart in the source"}, "melanoma cell lines": {"test_system": "melanoma cell lines", "assay": "Cell proliferation assay", "format": "cell-based, human", "summary_of_the_method": "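Crystal violet growth assay. Melanoma cells were kept in DMEM with 10% FCS, 1% glutamine and 1% penicillin-streptomycin. They were seeded at 16,000/cm2 in triplicate and treated with 0.32 µM test compound or DMSO vehicle. shMT1-MMP WM266-4 cells received recombinant MMP2 at 25ng/ml. At each time point cells were fixed in 10% buffered formalin and stained with crystal violet. Growth is expressed relative to controls.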"}, "prostate cancer": {"test_system": "prostate cancer", "settings": "cited from earlier work"}, "MMP2 [7]": {"molecular_target": "T1, MMP2 (Homo sapiens, UniProt P08253)", "T1 sequence (P08253 110-660)": "B1 72 kDa type IV collagenase", "settings": "cited from earlier work"}, "[8]": {"settings": "WM266-4 cells, recombinant MMP2 25ng/ml"}},
  "data": [
    {"molecule": "Nc1ccc(Oc2ccc(S(=O)(=O)CC3CS3)cc2)cc1", "note": "(stereo not shown) [ND-322]", "values": [
      {"measurement": "invasion capacity of WM266-4 melanoma cells", "setting": "WM266-4 cells [1]; 0.16 and 0.32 µM, 24 hours, dose dependent", "value": "inhibited significantly"},
      {"measurement": "tolerability in a model of wound healing", "setting": "[2]", "value": "well tolerated"},
      {"measurement": "motility (migration) of WM266-4 melanoma cells", "setting": "WM266-4 cells [3]; 0.16 and 0.32 µM, dose dependent", "value": "inhibited significantly"},
      {"measurement": "tumor growth compared to controls", "setting": "WM266-4 cells [4]; 25 mg/Kg/day subcutaneously, NOD/SCID mice", "value": "reduced tumor growth significantly"},
      {"measurement": "body weight over time", "setting": "WM266-4 cells [4]; 25 mg/Kg/day, NOD/SCID mice", "value": "maintained their weight"},
      {"measurement": "tolerability of treatment", "setting": "WM266-4 cells [4]; 25 mg/Kg/day, NOD/SCID mice", "value": "well tolerated"},
      {"measurement": "mice presenting with tumor cells in the lungs (lung metastasis)", "setting": "WM266-4 cells [4]; 30 weeks post-surgery, control animals 90%", "value": 40, "unit": "%"},
      {"measurement": "MT1-MMP activity", "setting": "MT1-MMP", "value": "as effective as antibody neutralization and knockdown"},
      {"measurement": "MMP2 activation by gelatin zymography", "setting": "MMP2 [5]", "value": "inhibited MMP2 activation"},
      {"measurement": "inhibition of other MMPs", "setting": "other MMPs", "value": "does not inhibit or poorly inhibits"},
      {"measurement": "activity of the small GTPase RAC1", "setting": "RAC1", "value": "reduce the activity"},
      {"measurement": "crossing of the blood/brain barrier", "setting": "[6]", "value": "cross the blood/brain barrier"},
      {"measurement": "cell growth of several melanoma cell lines", "setting": "melanoma cell lines; 0.32 µM", "value": "inhibited cell growth"}
    ]},
    {"molecule": "O=S(=O)(CC1CS1)c1ccc(Oc2ccccc2)cc1", "note": "(stereo not shown) [SB-3CT, reference compound]", "values": [
      {"measurement": "bone metastasis in a xenograft model of prostate cancer", "setting": "prostate cancer", "value": "effectively prevent bone metastasis"},
      {"measurement": "crossing of the blood/brain barrier", "setting": "[6]", "value": "cross the blood/brain barrier"}
    ]},
    {"molecule": "TIMP1: tissue inhibitor of matrix metalloproteinase (TIMP)1", "values": [
      {"measurement": "residence time bound to MMP2", "setting": "MMP2 [7]", "value": 6.9, "unit": "min"}
    ]},
    {"molecule": "B1", "values": [
      {"measurement": "rescue of cell invasion in cells expressing shMT1-MMP", "setting": "WM266-4 cells [1]; [8]", "value": "rescued"},
      {"measurement": "rescue of cell motility in cells expressing shMT1-MMP", "setting": "WM266-4 cells [3]; WM266-4 cells, recombinant MMP2 25ng/ml, 24 hours", "value": "rescued"},
      {"measurement": "rescue of cell growth in cells expressing shMT1-MMP", "setting": "melanoma cell lines; [8]", "value": "did not rescue cell growth"}
    ]}
  ]
}
